# Source: publication PMC6953265 (Molecular imaging and biology, 2019)
# Values joined by “and” are separate entries in the source; they are usually repeats but may differ in a detail not shown here. Equal values may be shown once. Read-outs that look alike come from different tables or passages of the source.
# Tests used:
# [1] = biological target: T1, TSPO (Rattus norvegicus, UniProt P16257); conditions: earlier study; cited from earlier work
# [2] = biological target: T1, TSPO; experiment: Compartmental modeling of dynamic PET data; format: in vivo; conditions: for VT ratio between tumor and normal brain: from VT values of Table 1; for K1/k2 / VT / k3/k4 (BPND): mean ± SEM, n = 7
# [3] = biological target: T1, TSPO; conditions: mean ± SEM, n = 5, cited from earlier work
# [4] = biological target: T1, TSPO; format: binding; conditions: C6 glioma cell lysate; for IC50: read-out: TSPO binding affinity (IC50), competition with [^3H]PK 11195 (0.6 nM), 2 h at 25 °C
# Procedure, shortened: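 C6 cells PBS-washed, then freeze-thawed three times in lysis buffer (5.0 mM HEPES, mannitol, sucrose, benzamidine, MgCl2, pH 7.4); lysate 0.5 mg/ml. Lysate incubated with [3H]PK 11195 (final 0.6 nM) and test compound (10−5 to 10−14 M), 2 h, 25 °C. Rapid filtration onto polyethylenimine-presoaked filters, scintillation counting. IC50 fitted in triplicate; fold values are IC50 ratios.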
# [5] = tested on: C6 glioma; experiment: In vivo uptake of [^18F]VUIIS1018A, 60-min dynamic PET in C6 glioma-bearing rats; set-up: species or system rat
# Procedure, shortened: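 Male Wistar rats, 1.0 × 10^5 C6 glioma cells implanted stereotactically in right hemisphere 2 weeks before imaging; tumours confirmed by T2-weighted MRI at 4.7T. Venous and arterial catheters placed. 18F-labelled tracer 1.1 ± 0.3 mCi given via jugular catheter in microPET; 60-min listmode dynamic scan (32 frames), CT attenuation correction, 2D OSEM reconstruction. Tumour and contralateral brain VOIs gave time-activity curves.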
# [6] = biological target: T1, TSPO; format: in vivo; conditions: blocking with [^19F]VUIIS1018A 10 mg/kg 5 min before tracer
# Procedure, shortened: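 C6 glioma-bearing male Wistar rats, catheterised venous and arterial. Unlabelled (19F) analogue of tracer, 10 mg/kg, given 5 min before 18F tracer (1.1 ± 0.3 mCi, jugular catheter), then 60-min dynamic microPET with CT attenuation correction. Time-activity curves from tumour and contralateral brain VOIs. BPND maps by SRTM2, normal cerebrum as reference tissue. n = 3.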
smiles,measurement,setting,value
"CCc1cc(CC)n2nc(-c3ccc(OCCF)cc3)c(CC(=O)N(CC)CC)c2n1 [VUIIS1008, 2-(5,7-diethyl-2-(4-(2-fluoroethoxy)phenyl)pyrazolo[1,5-a]pyrimidin-3-yl)-N,N-diethylacetamide]",fold enhancement in binding affinity compared to DPA-714,[1],36 fold
"CCc1cc(CC)n2nc(-c3ccc(OCC[18F])cc3)c(CC(=O)N(CC)CC)c2n1 [[^18F]VUIIS1008, 2-(5,7-Diethyl-2-(4-(2-[^18?F]fluoroethoxy)phenyl)pyrazolo[1,5-a]pyrimidin-3-yl)-N,N-diethylacetamide]",VT ratio between tumor and normal brain,[2],6.0
same,K1/k2,[3]; Brain,0.855 ± 0.325
same,VT,[3]; Brain,4.210 ± 1.612
same,k3/k4 (BPND),[3]; Brain,4.435 ± 1.387
same,k3/k4 (BPND),"[3]; Brain, listed as [^18 F]VUIIS1008",4.43
same,K1/k2,[3]; Tumor,1.902 ± 0.816
same,VT,[3]; Tumor,25.224 ± 10.035
same,k3/k4 (BPND),[3]; Tumor,12.63 and 12.634 ± 1.406
CCCCc1cc(C)n2nc(-c3ccc(OCCF)cc3)c(CC(=O)N(CC)CC)c2n1 [VUIIS1018B],fold lower binding affinity than VUIIS1018A,[4]; ratio of IC50 values,6000 fold
same,IC50,[4],100 nM
CCCCc1cc(C)nc2c(CC(=O)N(CC)CC)c(-c3ccc(OCCF)cc3)nn12 [VUIIS1018A],fold enhancement in binding affinity compared with DPA-714,[4]; ratio of IC50 values,~700 fold
same,fold enhancement in binding affinity compared with VUIIS1008,[4]; ratio of IC50 values,20 fold
same,IC50,[4],0.0162 nM
"CCCCc1cc(C)nc2c(CC(=O)N(CC)CC)c(-c3ccc(OCC[18F])cc3)nn12 [[^18F]VUIIS1018A, 2-(7-Butyl-2-(4-(2-[^18F]Fluoroethoxy)phenyl)-5-Methylpyrazolo[1,5-a] Pyrimidin-3-yl)-N,N-Diethylacetamide]",fold enhancement in binding affinity compared with DPA-714,[4]; ratio of IC50 values,approximately 700 fold
same,fold enhancement in binding affinity compared with DPA-714,"[4]; ratio of IC50 values, listed as [^18 F]VUIIS1018A",700 fold
same,K1/k2,[2]; Brain,0.311 ± 0.036
same,VT,[2]; Brain,1.214 ± 0.190
same,k3/k4 (BPND),[2]; Brain,2.91 and 2.913 ± 0.456
same,K1/k2,[2]; Tumor,0.532 ± 0.130
same,VT,[2]; Tumor,11.036 ± 3.731
same,k3/k4 (BPND),[2]; Tumor,23.10 and 23.097 ± 4.757
same,VT ratio between tumor and normal brain,[2],9.1
same,fold higher k3/k4 in tumor compared with healthy brain,[2]; from k3/k4 values of Table 1,8 fold
same,accumulation in C6 gliomas,[5],robust accumulation
same,accumulation in normal brain,[5],negligible accumulation
same,circulating plasma radioactivity compared with the unblocked scenario,[6],significantly elevated
same,effect of blocking dose on accumulation in the normal brain,[6],insignificant effect
same,overall reduction in tumor PET signal,"[6]; mean ± SD, n = 3",48.3 ± 2.8%
